In paper PMC9720839 (Cell reports, 2022):
Entries after “also recorded” stand apart in the source; their conditions may differ. {56-FAM} = 6-carboxyfluorescein label (IDT code)

Experiments:
[1] = target: hP13 ZnF5-WWE1-WWE2 (wild type) (Homo sapiens, UniProt Q7Z2W4); assay: Differential scanning fluorimetry; type: binding; details: protein 8 μM, DSF
Outline: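 His-GB1-tagged human fragment (residues 507–699) expressed in E. coli Rosetta2, TEV-cleaved, purified by Ni2+, gel filtration and Q flow-through. TM from Boltzmann fit; ΔTM = TM with ligand minus without; two repeats.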

[2] = target: T1, hP13 ZnF5-WWE1-WWE2 W611A mutant (Homo sapiens, UniProt Q7Z2W4, W611A); assay: Differential scanning fluorimetry; type: binding; details: protein 8 μM, DSF
WWE domain from RNF-146 = details: ref Wang et al., 2012; cited from earlier work
hP13 ZnF5-WWE1-WWE2 = hP13 ZnF5-WWE1-WWE2 (Homo sapiens, UniProt Q7Z2W4); assay: FP RNA binding assay; details: FAM-labeled RNA 5 nM, 300 mM KCl
[3] = target: mouse PARP13 (mP13) ZnF5-WWE1-WWE2 (residues 476-673) (mouse) (UniProt Q3UPF5); assay: SEC-MALS
WWE domain of RNF-146 = assay: Fluorescence polarization; details: direct FP binding, probe 5 nM
[4] = target: T1, hP13 ZnF5-WWE1-WWE2 W611A mutant; assay: Fluorescence polarization; details: direct FP binding, probe 5 nM
Outline: (§1)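 QuickChange point mutants of human fragment (residues 507–699), His-GB1 fusion, expressed in Rosetta2 (0.2 mM IPTG, 16°C, 18 h), TEV-cleaved, purified by Ni2+, gel filtration, Q flow-through. Quadratic 1:1 KD fit; ≥3 experiments, mean ± SD.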

[5] = target: hP13 ZnF5-WWE1-WWE2 R682A mutant (Homo sapiens, UniProt Q7Z2W4, R682A); assay: Fluorescence polarization; type: binding; details: R682A versus wild-type hP13 ZnF5-WWE1-WWE2
Outline: as §1

[6] = target: hP13 ZnF5-WWE1-WWE2 R577A mutant (Homo sapiens, UniProt Q7Z2W4, R577A); assay: Fluorescence polarization; type: binding; details: R577A versus wild-type hP13 ZnF5-WWE1-WWE2
Outline: as §1

T1 sequence (Q7Z2W4 507-699 W611A): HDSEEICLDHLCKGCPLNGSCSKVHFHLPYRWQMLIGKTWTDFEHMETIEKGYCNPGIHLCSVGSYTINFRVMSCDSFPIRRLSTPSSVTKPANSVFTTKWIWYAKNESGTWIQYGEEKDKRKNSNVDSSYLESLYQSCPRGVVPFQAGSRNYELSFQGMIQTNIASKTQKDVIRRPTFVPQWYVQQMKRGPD
Chain of hP13 ZnF5-WWE1-WWE2 (wild type) (Q7Z2W4 507-699): as the sequence (Q7Z2W4 507-699 W611A) above, with A105W counted along it
Chain of hP13 ZnF5-WWE1-WWE2 R682A mutant (Q7Z2W4 507-699 R682A): as the sequence (Q7Z2W4 507-699 W611A) above, with A105W, R176A counted along it
Chain of hP13 ZnF5-WWE1-WWE2 (Q7Z2W4 507-699): as the sequence (Q7Z2W4 507-699 W611A) above, with A105W counted along it
Chain of hP13 ZnF5-WWE1-WWE2 R577A mutant (Q7Z2W4 507-699 R577A): as the sequence (Q7Z2W4 507-699 W611A) above, with R71A, A105W counted along it

Row | Compound | change in thermal stability in presence of ligand (in words) [1] | change in thermal stability in presence of ligand (in words) [2] | binding (in words) (WWE domain from RNF-146) | also measured
1 | Nc1ncnc2c1ncn2[C@@H]1O[C@H](COP(=O)(O)OP(=O)(O)OC[C@H]2OC(O)[C@H](O)[C@@H]2O)[C@@H](O)[C@H]1O (some centres unmarked) [ADPr, ADP-ribose] | increase in the thermal stability; also recorded: increased hP13 ZnF5-WWE1-WWE2 thermal stability | did not show an increase in thermal stability | do not bind | –
2 | Nc1ncnc2c1ncn2[C@@H]1O[C@H](COP(=O)(O)OP(=O)(O)OP(=O)(O)O)[C@@H](O)[C@H]1O [ATP] | increase in the thermal stability | did not show an increase in thermal stability | – | –
3 | Nc1ncnc2c1ncn2[C@@H]1O[C@H](COP(=O)(O)O)[C@@H](O)[C@H]1O[C@@H]1O[C@H](COP(=O)(O)O)[C@@H](O)[C@H]1O [iso-ADPr] | increase in thermal stability in the presence of iso-ADPr, but to a lesser extent than seen with ADPr | – | capable of binding | –
4 | /56-FAM/rArArArCrArArArArArArArGrArCrGrArArArArA (AAACAAAAAAAGACGAAAAA; RNA, 5' {56-FAM}, backbone not given here) [RNA-FAM] | – | – | – | RNA binding (in words) (hP13 ZnF5-WWE1-WWE2): unable to bind
5 | mouse PARP13 (mP13) ZnF5-WWE1-WWE2 (residues 476-673) (from UniProt Q3UPF5 476-673) (domain or fragment) | – | – | – | percent of the scattering mass in the dimer peak [3]: 4%; stoichiometry N [3]: 2
6 | γ-(6-Aminohexyl)-ATP-6-FAM [ATP-FAM] | – | – | – | binding to probe (in words) (WWE domain of RNF-146): no evidence of binding; also recorded: no indication of binding; binding to probe (in words) [4]: no evidence of binding; also recorded: no indication of binding; binding affinity, fold weaker than wild type [5]: 1.2 fold; binding affinity, fold weaker than wild type [6]: 1.1 fold
